Screens from PubChem BioAssay.
TRPML3 agonist: agonists of human TRPML3 channel; HEK293 TRPML3-YFP, Fluo-8 calcium fluorescence; 100% = the carbachol control signal; activation, % at 3 µM; actives 0.29% (n = 220,000); AID 1448;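 active means activation above its plate's cutoff, the mean activation of the plate's test wells plus 3 SD, cut at about 12% in these data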
Target sequence (Q8TDD5 whole entry, looked up): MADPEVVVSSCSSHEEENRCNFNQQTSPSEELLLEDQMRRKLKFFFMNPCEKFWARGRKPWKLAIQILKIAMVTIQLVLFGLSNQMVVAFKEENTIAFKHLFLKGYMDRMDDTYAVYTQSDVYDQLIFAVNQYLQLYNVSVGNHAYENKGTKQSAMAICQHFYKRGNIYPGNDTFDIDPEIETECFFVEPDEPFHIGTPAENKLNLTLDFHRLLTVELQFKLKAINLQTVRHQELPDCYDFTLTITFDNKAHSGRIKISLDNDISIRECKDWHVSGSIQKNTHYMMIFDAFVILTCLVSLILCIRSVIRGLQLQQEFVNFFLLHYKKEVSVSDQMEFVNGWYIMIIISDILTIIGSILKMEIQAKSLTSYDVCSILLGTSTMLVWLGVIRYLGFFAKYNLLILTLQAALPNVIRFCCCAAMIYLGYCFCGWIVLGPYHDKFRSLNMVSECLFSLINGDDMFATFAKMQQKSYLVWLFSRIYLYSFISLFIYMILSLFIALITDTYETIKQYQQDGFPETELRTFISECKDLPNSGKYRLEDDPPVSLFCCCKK
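Test system: HEK293 cells stably carrying human TRPML3-YFP; Doses: single dose, 3 µM final nominal compound, 0.3% DMSO final; Schedule: dye loading 1 h 37 °C then 30 min ambient, 125 s read; Technique: Fluo-8 calcium fluorescence; Benchmarks: high control carbachol 87 µM, low control DMSO.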
zfTRPN1 agonist: agonists of zebrafish TRPN1 channel. activation, % at 3 µM. actives 0.18% (n = 220,000). HEK293 zebrafish TRPN1-YFP, Fluo-8 calcium fluorescence; 100% = response to 87 µM carbachol;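 active means activation above its plate's cutoff, the mean activation of test wells on that plate plus 3 SD, cut at about 19% in these data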
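Control set: carbachol 87 µM as high control, DMSO as low control; system: HEK293 stable line with zebrafish TRPN1-YFP; read-out: % activation versus carbachol response; detection: intracellular calcium fluorescence with Fluo-8; doses: single test compound dose, 3 µM nominal, 0.3% DMSO; schedule: dye 1 h 37 °C plus 30 min RT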
OX1R antag-1: OX1R (human) antagonism. AID 485270. inhibition, % at 6.6 µM. OX1R-expressing cells, FRET antagonist read-out. actives 1.8% (n = 330,000). O43613; in the data active means inhibition mostly above about 38%, no sharp cut-off; inactive means mostly below about 40%
OX1R antag-2: human HCRTR1 antagonism | CHO/OX1R cells, Fluo-8 calcium fluorescence, orexin A | O43613 | actives 0.43% (n = 330,000) | inhibition, % at 5 µM;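 active means inhibition above its plate's threshold, mean inhibition of all tested compounds on the plate plus 3 SD, cut at about 37% in these data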
CHO parental Ca: counter-screen for OX1R antagonists: effect in parental CHO cells; inhibition, % at 5.6 µM; actives 0.63% (n = 330,000); parental CHO-K1, ATP-induced calcium, Fluo-8 fluorescence;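 active means inhibition above that plate's mean sample inhibition plus 3 SD, cut at about 26% in these data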
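Material: Parental CHO cells | Reagent: ATP | Compound dosing: Single nominal dose of 5.6 µM per compound | Detection: Intracellular calcium via Fluo-8 no-wash fluorescent dye | Read-out: % inhibition of ATP-induced calcium mobilization | Benchmarks: Low control ATP plus DMSO, high control DMSO only | Replicates: Singlicate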
TRPN1 ag 2: counter-screen for TRPML3 agonists: agonists of zebrafish TRPN1 channel | activation, % at 3 µM | AID 1525 | shares compounds with TRPML3 agonist | HEK293 zebrafish TRPN1-YFP, Fluo-8 calcium fluorescence; scaled: carbachol wells 100%, DMSO wells 0% | actives 10% (n = 310);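 active means mean activation over replicates above a set limit taken from the earlier TRPN1 channel primary screen, cut at about 19% in these data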
TRPML3 ag conf: human TRPML3 agonism, confirmation; shares compounds with TRPML3 agonist; HEK293 TRPML3-YFP, Fluo-8 calcium fluorescence; 100% set by carbachol, 0% by DMSO; activation, % at 3 µM; actives 80% (n = 310); AID 1526;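 active means activation above a set limit derived from the earlier primary screen, cut at about 12% in these data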
Large screens that a line does not name were inactive (follow-up assays come after a bar, where shown). Rows were chosen to be rich in hits. Some 2.5% of all compounds tested hit in one or more screens of this group.

CC1CCCCC1NC(=O)CN1C(=O)CSc2cc(S(=O)(=O)N3CCCCCC3)ccc21 (stereo not given)	TRPML3 agonist 33 | TRPN1 ag 2 inactive | TRPML3 ag conf inactive
CN(c1ccccc1)S(=O)(=O)c1cc(Cl)ccc1Cl	TRPML3 agonist 49 | TRPN1 ag 2 inactive | TRPML3 ag conf 67
O=C1CN(S(=O)(=O)c2ccc(F)cc2)CC(=O)N1CCc1ccccc1	TRPML3 agonist 12 (no result: OX1R antag-1, OX1R antag-2, CHO parental Ca) | TRPN1 ag 2 inactive | TRPML3 ag conf 23
O=S(=O)(NC1CCCCCC1)c1cccc2cccnc12	TRPML3 agonist 33 | TRPN1 ag 2 inactive | TRPML3 ag conf 56
Cc1ccc(S(=O)(=O)c2c(C)nn(C(C)(C)C)c2OC(=O)C2CCCC2)cc1	TRPML3 agonist 32 | TRPN1 ag 2 inactive | TRPML3 ag conf 24
CC[n+]1c(/C=C/Nc2ccccc2)oc2ccc(OC)cc21	none
O=[N+]([O-])/C=C\c1ccc(N2CCCC2)c(F)c1	TRPML3 agonist 13 (no result: OX1R antag-1, OX1R antag-2, CHO parental Ca) | TRPN1 ag 2 27 | TRPML3 ag conf 23
O=C1C(Cl)=C(N2CCN(Cc3ccccc3)CC2)C(=O)N1Cc1ccccc1	TRPML3 agonist 20 | TRPN1 ag 2 inactive | TRPML3 ag conf 25
CCNC(=S)N(Cc1cccs1)Cc1cc2cc(OCC)ccc2[nH]c1=O	TRPML3 agonist 17 | TRPN1 ag 2 inactive | TRPML3 ag conf 16
CCCN1C(=O)/C(=C/c2cc(C)n(C)c2C)SC1=Nc1ccc(OCC)cc1	none
CSc1nsc(SC)c1C(=O)N1CCN(S(=O)(=O)c2ccc(C)cc2)C1C(C)C (stereo not given)	TRPML3 agonist 46 | TRPN1 ag 2 inactive | TRPML3 ag conf 26
Cc1ccccc1OCC(=O)Nc1ccccc1N1CCOCC1	TRPML3 agonist 47 | TRPN1 ag 2 inactive | TRPML3 ag conf 57
COc1cc(S(=O)(=O)N(C)C2CCCCC2)c(C)cc1C	TRPML3 agonist 54 (no result: OX1R antag-1, OX1R antag-2, CHO parental Ca) | TRPN1 ag 2 inactive | TRPML3 ag conf 63
COC(=O)CC1C(=O)NC2CCCCC2N1C(=O)CCl (stereo not given)	none
Oc1c(Cl)cc(Cl)cc1Sc1cc(Cl)cc(Cl)c1O	TRPML3 agonist 13, OX1R antag-1 60, OX1R antag-2 73, CHO parental Ca 101 | TRPN1 ag 2 29 | TRPML3 ag conf 13
CCC(C(=O)Nc1cc(C)nn1-c1nc(C)cc(C)n1)c1ccccc1 (stereo not given)	TRPML3 agonist 23 | TRPN1 ag 2 inactive | TRPML3 ag conf 23
CC(=O)c1ccc(NC(=S)NC(C)c2ccc(Cl)cc2Cl)cc1 (stereo not given)	TRPML3 agonist 14, OX1R antag-2 73, CHO parental Ca 64 | TRPN1 ag 2 inactive | TRPML3 ag conf inactive
COc1ccc(/C=C/C(=O)OCc2nc3ccccc3c(=O)[nH]2)c(OC)c1	none
O=S(=O)(Nc1ccccc1N1CCCCC1)c1ccc(Cl)s1	TRPML3 agonist 139 | TRPN1 ag 2 inactive | TRPML3 ag conf 110
O=C1NCC(c2ccccc2)C1C(=O)N/N=C/c1ccc(Cl)s1 (stereo not given)	TRPML3 agonist 15 | TRPN1 ag 2 20 | TRPML3 ag conf 20
Cc1ccc(Oc2ccc(Cl)cc2N)cc1	TRPML3 agonist 16 | TRPN1 ag 2 inactive | TRPML3 ag conf inactive
Cc1cc(C(C)(C)C)oc1C(=O)N(CC(=O)NC1CCCC1)c1c(C)cccc1C	TRPML3 agonist 44, OX1R antag-1 77, OX1R antag-2 42, CHO parental Ca 46 | TRPN1 ag 2 inactive | TRPML3 ag conf 72
CC(C)[C@H](NS(=O)(=O)c1ccccc1)C(=O)OCC(=O)Nc1ccccc1Sc1ccccc1	TRPML3 agonist 42 | TRPN1 ag 2 inactive | TRPML3 ag conf 66
CCn1c2ccccc2c2cc(NC(=O)c3cccc([N+](=O)[O-])c3C)ccc21	none
Cc1ccc(CNC(=O)Cn2cnc3cc([N+](=O)[O-])ccc3c2=O)cc1	none
Cc1ccc(S(=O)(=O)N(C)CC(=O)O/N=C(\N)c2cccc([N+](=O)[O-])c2)cc1	TRPML3 agonist 62 | TRPN1 ag 2 inactive | TRPML3 ag conf 48
CSc1nnc(N2C(=O)C(O)=C(C(=O)c3ccco3)C2c2ccc(F)cc2)s1 (stereo not given)	none (no result: TRPML3 agonist, zfTRPN1 agonist)
CCc1ccc2[nH]c(=O)c(C3C(C#N)=C(N)Oc4c3ccc3cccnc43)cc2c1 (stereo not given)	none
OCC[C@H]1C[C@@H](O)[C@H](O)[C@]2(CCCO2)O1	none (no result: TRPML3 agonist, zfTRPN1 agonist)
Fc1ccc(Nc2nnc(C(F)(F)F)s2)cc1Cl	TRPML3 agonist 17, OX1R antag-1 56, CHO parental Ca 40 | TRPN1 ag 2 inactive | TRPML3 ag conf inactive
CCN(CC)c1ccc(C(=O)OCC(=O)NC(C)(C)C)cc1	none
O=S(=O)(Oc1ccccc1N1CCCCC1)c1ccccc1	TRPML3 agonist 13 | TRPN1 ag 2 inactive | TRPML3 ag conf 14
CC(OC(=O)c1ccc(OCC2CCCO2)cc1)C(=O)N(C)Cc1ccccc1 (stereo not given)	none (no result: TRPML3 agonist, zfTRPN1 agonist)
O=C(C1Cc2ccccc2CN1S(=O)(=O)c1ccc(F)cc1)N1CCCCCC1 (stereo not given)	TRPML3 agonist 40 | TRPN1 ag 2 inactive | TRPML3 ag conf 41
COCc1[nH]nc2c1C(c1ccc(OC)c(OC)c1)C(C#N)=C(N)O2 (stereo not given)	none
COc1ccc(Cn2c(=O)cc(N)n(-c3ccccc3C)c2=O)cc1	none
COc1ccc(-c2nnc(SC)nc2-c2ccc(OC)c([N+](=O)[O-])c2)cc1[N+](=O)[O-]	none (no result: TRPML3 agonist, zfTRPN1 agonist)
Cc1ccccc1OCC(=O)Nc1cc(S(=O)(=O)N2CCCCC2)ccc1N1CCN(C)CC1	TRPML3 agonist 21 | TRPN1 ag 2 inactive | TRPML3 ag conf 23
CCc1ccc(CN2CCC(Oc3ccc(C(=O)NCc4ccccn4)cc3)CC2)o1	none (no result: TRPML3 agonist, zfTRPN1 agonist)
CCc1nnc(NS(=O)(=O)c2ccc(Nc3ccc([N+](=O)[O-])c4nonc34)cc2)s1	none
S=C(NC1CCCCC1)N1CCOCCOCCN(C(=S)NC2CCCCC2)CCOCC1	TRPML3 agonist 18 | TRPN1 ag 2 inactive | TRPML3 ag conf 33
COc1ccc(NC(=O)C(OC(=O)c2cnccn2)c2ccccc2)cc1Cl (stereo not given)	none (no result: TRPML3 agonist, zfTRPN1 agonist)
CN(c1ccccc1)S(=O)(=O)c1cccc(Cl)c1Cl	TRPML3 agonist 53 | TRPN1 ag 2 inactive | TRPML3 ag conf 40
CCN(CC(=O)NCc1cccs1)C(=O)c1ccc(C)o1	none (no result: TRPML3 agonist, zfTRPN1 agonist)
O=C1CCC(C(=O)N2CCC(CO)(Cc3ccc(Cl)cc3)CC2)=NN1	none
Cc1nn(C(C)(C)C)c(OC(=O)C2CCCC2)c1S(=O)(=O)c1ccccc1	TRPML3 agonist 16 (no result: OX1R antag-1, OX1R antag-2, CHO parental Ca) | TRPN1 ag 2 inactive | TRPML3 ag conf 23
